From ChEMBL document CHEMBL3227952, “Potential organ- or tumor-imaging agents. 18. Radioiodinated diamines and bisquaternaries” (J Med Chem, 1979)

Experiments:
Spleen [1] = assay: Drug uptake in Sprague-Dawley rat spleen at 11.9 to 12.1 uCi, iv after 0.5 hrs by liquid scintillation counting; assay type: ADME, organism-based; conditions: in vivo
Heart [2] = assay: Drug uptake in Sprague-Dawley rat heart at 11.9 to 12.1 uCi, iv after 0.5 hrs by liquid scintillation counting; assay type: ADME, organism-based; conditions: in vivo
Heart [3] = assay: Drug uptake in Sprague-Dawley rat heart at 11.9 to 12.1 uCi, iv after 2 hrs by liquid scintillation counting; assay type: ADME, organism-based; conditions: in vivo, in the assay text read “gamma counting” for “liquid scintillation counting”
Method in brief: (§1)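 Dosing was by tail vein under ether. Five rats were killed by exsanguination at each time. Organs were rinsed, blotted and weighed, with duplicate samples in cellulose acetate capsules. Samples were counted in a well-scintillation gamma counter at 87% efficiency. Results are % administered dose/g, mean ± SEM.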

Thyroid gland [4] = assay: Drug uptake in Sprague-Dawley rat thyroid at 11.9 to 12.1 uCi, iv after 0.5 hrs by liquid scintillation counting; assay type: ADME, organism-based; conditions: in vivo
Method in brief: (§2)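 Five rats per time point were exsanguinated under ether. Organs were excised, rinsed, blotted and weighed. Duplicate samples were counted in a well-scintillation gamma counter (87% efficiency). Results are % administered dose/g, mean ± SEM.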

Blood [5] = assay: Drug uptake in Sprague-Dawley rat blood at 11.9 to 12.1 uCi, iv after 0.5 hrs by liquid scintillation counting; assay type: ADME, organism-based; conditions: in vivo
Duodenum [6] = assay: Drug uptake in Sprague-Dawley rat duodenum at 11.9 to 12.1 uCi, iv after 2 hrs by liquid scintillation counting; assay type: ADME, organism-based; conditions: in vivo, in the assay text read “gamma counting” for “liquid scintillation counting”; method in brief: as §1
[7] = Drug uptake in Sprague-Dawley rat bone marrow at 11.9 to 12.1 uCi, iv after 2 hrs by liquid scintillation counting; assay type: ADME, organism-based; conditions: in vivo
Kidney [8] = assay: Drug uptake in Sprague-Dawley rat kidney at 11.9 to 12.1 uCi, iv after 2 hrs by liquid scintillation counting; assay type: ADME, organism-based; conditions: in vivo, in the assay text read “gamma counting” for “liquid scintillation counting”; method in brief: as §2
Adrenal [9] = assay: Drug uptake in Sprague-Dawley rat adrenal at 11.9 to 12.1 uCi, iv after 2 hrs by liquid scintillation counting; assay type: ADME, organism-based, Adrenal gland; conditions: in vivo; method in brief: as §1
Lung [10] = assay: Drug uptake in Sprague-Dawley rat lung at 11.9 to 12.1 uCi, iv after 0.5 hrs by liquid scintillation counting; assay type: ADME, organism-based; conditions: in vivo
Pituitary gland [11] = assay: Drug uptake in Sprague-Dawley rat pituitary at 11.9 to 12.1 uCi, iv after 0.5 hrs by liquid scintillation counting; assay type: ADME, organism-based; conditions: in vivo
[12] = Drug uptake in Sprague-Dawley rat ventral prostate at 11.9 to 12.1 uCi, iv after 2 hrs by liquid scintillation counting; assay type: ADME, organism-based, Prostate gland; conditions: in vivo; method in brief: as §2
[13] = Drug uptake in Sprague-Dawley rat dorsolateral prostate at 11.9 to 12.1 uCi, iv after 2 hrs by liquid scintillation counting; assay type: ADME, organism-based, Prostate gland; conditions: in vivo
Liver [14] = assay: Drug uptake in Sprague-Dawley rat liver at 11.9 to 12.1 uCi, iv after 2 hrs by liquid scintillation counting; assay type: ADME, organism-based; conditions: in vivo, in the assay text read “gamma counting” for “liquid scintillation counting”; method in brief: as §2
Spleen [15] = assay: Drug uptake in Sprague-Dawley rat spleen at 11.9 to 12.1 uCi, iv after 2 hrs by liquid scintillation counting; assay type: ADME, organism-based; conditions: in vivo, in the assay text read “well-scintillation gamma counting” for “liquid scintillation counting”; method in brief: as §2
[16] = Drug uptake in Sprague-Dawley rat dorsolateral prostate at 11.9 to 12.1 uCi, iv after 0.5 hrs by liquid scintillation counting; assay type: ADME, organism-based, Prostate gland; conditions: in vivo
[17] = Drug uptake in Sprague-Dawley rat ventral prostate at 11.9 to 12.1 uCi, iv after 0.5 hrs by liquid scintillation counting; assay type: ADME, organism-based, Prostate gland; conditions: in vivo
Pancreas [18] = assay: Drug uptake in Sprague-Dawley rat pancreas at 11.9 to 12.1 uCi, iv after 2 hrs by liquid scintillation counting; assay type: ADME, organism-based; conditions: in vivo, in the assay text read “well-scintillation gamma counting” for “liquid scintillation counting”; method in brief: as §2
[19] = Drug uptake in Sprague-Dawley rat bone marrow at 11.9 to 12.1 uCi, iv after 0.5 hrs by liquid scintillation counting; assay type: ADME, organism-based; conditions: in vivo; method in brief: as §1
Kidney [20] = assay: Drug uptake in Sprague-Dawley rat kidney at 11.9 to 12.1 uCi, iv after 0.5 hrs by liquid scintillation counting; assay type: ADME, organism-based; conditions: in vivo
[21] = Drug uptake in Sprague-Dawley rat diaphragm at 11.9 to 12.1 uCi, iv after 2 hrs by liquid scintillation counting; assay type: ADME, organism-based; conditions: in vivo
Brain [22] = assay: Drug uptake in Sprague-Dawley rat brain at 11.9 to 12.1 uCi, iv after 0.5 hrs by liquid scintillation counting; assay type: ADME, organism-based; conditions: in vivo
Testes [23] = assay: Drug uptake in Sprague-Dawley rat testes at 11.9 to 12.1 uCi, iv after 2 hrs by liquid scintillation counting; assay type: ADME, organism-based, Testis; conditions: in vivo, in the assay text read “well-scintillation gamma counting” for “liquid scintillation counting”; method in brief: as §2
Pituitary gland [24] = assay: Drug uptake in Sprague-Dawley rat pituitary at 11.9 to 12.1 uCi, iv after 2 hrs by liquid scintillation counting; assay type: ADME, organism-based; conditions: in vivo, in the assay text read “well-scintillation gamma counting” for “liquid scintillation counting”; method in brief: as §2
Adrenal [25] = assay: Drug uptake in Sprague-Dawley rat adrenal at 11.9 to 12.1 uCi, iv after 0.5 hrs by liquid scintillation counting; assay type: ADME, organism-based, Adrenal gland; conditions: in vivo
Duodenum [26] = assay: Drug uptake in Sprague-Dawley rat duodenum at 11.9 to 12.1 uCi, iv after 0.5 hrs by liquid scintillation counting; assay type: ADME, organism-based; conditions: in vivo
Testes [27] = assay: Drug uptake in Sprague-Dawley rat testes at 11.9 to 12.1 uCi, iv after 0.5 hrs by liquid scintillation counting; assay type: ADME, organism-based, Testis; conditions: in vivo; method in brief: as §2
Brain [28] = assay: Drug uptake in Sprague-Dawley rat brain at 11.9 to 12.1 uCi, iv after 2 hrs by liquid scintillation counting; assay type: ADME, organism-based; conditions: in vivo
[29] = Drug uptake in Sprague-Dawley rat diaphragm at 11.9 to 12.1 uCi, iv after 0.5 hrs by liquid scintillation counting; assay type: ADME, organism-based; conditions: in vivo; method in brief: as §1
Pancreas [30] = assay: Drug uptake in Sprague-Dawley rat pancreas at 11.9 to 12.1 uCi, iv after 0.5 hrs by liquid scintillation counting; assay type: ADME, organism-based; conditions: in vivo; method in brief: as §2
Liver [31] = assay: Drug uptake in Sprague-Dawley rat liver at 11.9 to 12.1 uCi, iv after 0.5 hrs by liquid scintillation counting; assay type: ADME, organism-based; conditions: in vivo; method in brief: as §2
Blood [32] = assay: Drug uptake in Sprague-Dawley rat blood at 11.9 to 12.1 uCi, iv after 2 hrs by liquid scintillation counting; assay type: ADME, organism-based; conditions: in vivo
Thyroid gland [33] = assay: Drug uptake in Sprague-Dawley rat thyroid at 11.9 to 12.1 uCi, iv after 2 hrs by liquid scintillation counting; assay type: ADME, organism-based; conditions: in vivo, in the assay text read “well-scintillation gamma counting” for “liquid scintillation counting”; method in brief: as §2
Lung [34] = assay: Drug uptake in Sprague-Dawley rat lung at 11.9 to 12.1 uCi, iv after 2 hrs by liquid scintillation counting; assay type: ADME, organism-based; conditions: in vivo, in the assay text read “gamma counting” for “liquid scintillation counting”; method in brief: as §2

## CN(C)Cc1ccc(CN(C)C)c([125I])c1
Spleen [1]
  Drug uptake: 1.402 % ID/g
Heart [2]
  Drug uptake: 0.367 % ID/g
Heart [3]
  Drug uptake: 0.174 % ID/g
Thyroid gland [4]
  Drug uptake: 5.001 % ID/g
Blood [5]
  Drug uptake: 0.05 % ID/g
Duodenum [6]
  Drug uptake: 0.349 % ID/g
[7]
  Drug uptake: 0.569 % ID/g
Kidney [8]
  Drug uptake: 2.225 % ID/g
Adrenal [9]
  Drug uptake: 1.84 % ID/g
Lung [10]
  Drug uptake: 1.993 % ID/g
Pituitary gland [11]
  Drug uptake: 0.899 % ID/g
[12]
  Drug uptake: 0.588 % ID/g
[13]
  Drug uptake: 0.614 % ID/g
Liver [14]
  Drug uptake: 1.042 % ID/g
Spleen [15]
  Drug uptake: 1.511 % ID/g
[16]
  Drug uptake: 0.657 % ID/g
[17]
  Drug uptake: 0.673 % ID/g
Pancreas [18]
  Drug uptake: 0.349 % ID/g
[19]
  Drug uptake: 0.483 % ID/g
Kidney [20]
  Drug uptake: 3.598 % ID/g
[21]
  Drug uptake: 0.114 % ID/g
Brain [22]
  Drug uptake: 1.791 % ID/g
Testes [23]
  Drug uptake: 0.163 % ID/g
Pituitary gland [24]
  Drug uptake: 0.684 % ID/g
Adrenal [25]
  Drug uptake: 2.287 % ID/g
Duodenum [26]
  Drug uptake: 1.053 % ID/g
Testes [27]
  Drug uptake: 0.154 % ID/g
Brain [28]
  Drug uptake: 1.255 % ID/g
[29]
  Drug uptake: 0.241 % ID/g
Pancreas [30]
  Drug uptake: 0.737 % ID/g
Liver [31]
  Drug uptake: 1.069 % ID/g
Blood [32]
  Drug uptake: 0.038 % ID/g
Thyroid gland [33]
  Drug uptake: 3.114 % ID/g
Lung [34]
  Drug uptake: 1.065 % ID/g
